Source: ChEMBL document CHEMBL1137992, “Long hydrocarbon chain keto diols and diacids that favorably alter lipid disorders in vivo” (J Med Chem, 2004)

Columns and labels:
Assay type in all cases: functional
[1] = test system: Rattus norvegicus; test: Percent increase in HDL-cholesterol in obese Zucker rats after 2 weeks of treatment at a dose of 10 mg/kg/day
Outline: (§1)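 Female Zucker fatty rats [Crl:(Zuc)-faBR], 10–12 weeks, 400–500 g, acclimated 7 days on chow. Compound or vehicle (20% EtOH/80% PEG-200) given by daily oral gavage for 2 weeks, 0–100 mg/kg/day. After a 6 h fast, blood was taken before dosing, at 1 wk and at 2 wk. Serum lipids, NEFA and insulin (ELISA) were measured; glucose by glucometer. HDL/non-HDL-C came from Superose 6 gel-filtration profiles. Values are % change from pretreatment, mean ± SEM.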

[2] = test system: Rattus norvegicus; test: Percent decrease in nonesterified fatty acids in obese Zucker rats after 2 weeks of treatment at a dose of 30 mg/kg/day; set-up: scale not given: the % may be the effect or the level left; outline: as §1
[3] = test system: Rattus norvegicus; test: Percent increase in glucose in obese Zucker rats after 2 weeks of treatment at a dose of 3 mg/kg/day; outline: as §1
[4] = test system: Rattus norvegicus; test: Percent decrease in insulin in obese Zucker rats after 1 week of treatment at a dose of 100 mg/kg/day; set-up: scale not given: the % may be the effect or the level left; outline: as §1
[5] = test system: Rattus norvegicus; test: Percent increase in insulin in obese Zucker rats after 2 weeks of treatment at a dose of 30 mg/kg/day; outline: as §1
[6] = test system: Rattus norvegicus; test: Percent increase in non-HDL-cholesterol in obese Zucker rats after 2 weeks of treatment at a dose of 10 mg/kg/day; outline: as §1
[7] = test system: Rattus norvegicus; test: Percent decrease in nonesterified fatty acids in obese Zucker rats after 2 weeks of treatment at a dose of 3 mg/kg/day; set-up: scale not given: the % may be the effect or the level left; outline: as §1
[8] = test system: Rattus norvegicus; test: Percent increase in HDL-cholesterol in obese Zucker rats after 1 week of treatment at a dose of 10 mg/kg/day; outline: as §1
[9] = test system: Rattus norvegicus; test: Percent decrease in nonesterified fatty acids in obese Zucker rats after 1 week of treatment at a dose of 3 mg/kg/day; set-up: scale not given: the % may be the effect or the level left; outline: as §1
[10] = test system: Rattus norvegicus; test: Percent decrease in nonesterified fatty acids in obese Zucker rats after 2 weeks of treatment at a dose of 10 mg/kg/day; set-up: scale not given: the % may be the effect or the level left; outline: as §1
[11] = test system: Rattus norvegicus; test: Percent increase in triglycerides in obese Zucker rats after 1 week of treatment at a dose of 0 mg/kg/day; outline: as §1
[12] = test system: Rattus norvegicus; test: Percent decrease in non-HDL-cholesterol in obese Zucker rats after 1 week of treatment at a dose of 30 mg/kg/day; set-up: scale not given: the % may be the effect or the level left; outline: as §1
[13] = test system: Rattus norvegicus; test: Percent increase in triglycerides in obese Zucker rats after 2 weeks of treatment at a dose of 0 mg/kg/day; outline: as §1
[14] = test system: Rattus norvegicus; test: Percent decrease in non-HDL-cholesterol in obese Zucker rats after 2 weeks of treatment at a dose of 100 mg/kg/day; set-up: scale not given: the % may be the effect or the level left; outline: as §1
[15] = test system: Rattus norvegicus; test: Percentage change of HDL cholesterol levels in obese female Zucker rats after 2 weeks of pre-treatment at a dose of 100 mg/kg/day
Outline: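 Obese female Zucker fatty rats were gavaged once daily with 30 or 100 mg/kg/day in 20% EtOH/80% PEG-200 for 2 weeks. Sera were collected after a 6 h fast, before dosing, at 1 week (orbital plexus) and at 2 weeks (cardiac puncture). HDL-C was total cholesterol multiplied by HDL area fraction from gel-filtration lipoprotein profiles. Reported as % change from pretreatment ± SEM.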

[16] = test system: Rattus norvegicus; test: Amount of non-HDL-cholesterol in obese Zucker rats after 2 weeks of treatment at a dose of 3 mg/kg/day
Outline: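 Female obese Zucker fatty rats [Crl:(Zuc)-faBR], 10–12 weeks old (400–500 g), on chow. Compound in 20% EtOH/80% PEG-200 (v/v) given by daily oral gavage. After a 6-h fast, serum was taken before dosing and at 7 days (orbital plexus), and at 14 days (cardiac puncture). Lipoprotein cholesterol came from Superose 6HR gel-filtration profiles × serum total cholesterol. Mean ± SEM.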

[17] = test system: Rattus norvegicus; test: Amount of nonesterified fatty acids in obese Zucker rats after 1 week of treatment at a dose of 10 mg/kg/day
Outline: (§2)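 Female Zucker fatty rats [Crl:(Zuc)-faBR], 10–12 weeks old (400–500 g), dosed once daily by oral gavage in 20% EtOH/80% PEG-200 for up to 14 days. After a 6-h fast, serum was taken pre-dose, at day 7 (orbital venous plexus, O2/CO2 anaesthesia) and at day 14 (cardiac puncture), stored at −80 °C, and assayed on a Hitachi 912 automatic analyzer. Mean ± SEM.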

[18] = test system: Rattus norvegicus; test: Percent increase in HDL-cholesterol in obese Zucker rats after 2 weeks of treatment at a dose of 100 mg/kg/day; outline: as §1
[19] = test system: Rattus norvegicus; test: Amount of nonesterified fatty acids in obese Zucker rats after 2 weeks of treatment at a dose of 30 mg/kg/day; outline: as §2
[20] = test system: Rattus norvegicus; test: Amount of HDL-cholesterol in obese Zucker rats at pre-treatment at a dose of 0 mg/kg/day
Outline: (§3)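 Female Zucker fatty rats [Crl:(Zuc)-faBR], 10–12 weeks old (400–500 g), dosed once daily by oral gavage in 20% EtOH/80% PEG-200 (dose volume 0.25% of body weight). Rats were fasted 6 h and bled before dosing and at day 7 (orbital plexus), and at day 14 (cardiac puncture). Serum cholesterol fractions came from Superose 6 gel-filtration lipoprotein profiles (% peak area × serum total cholesterol). Values are mean ± SEM.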

[21] = test system: Rattus norvegicus; test: Amount of triglycerides in obese Zucker rats at pre-treatment at a dose of 100 mg/kg/day; outline: as §2
[22] = test system: Rattus norvegicus; test: Percent decrease in triglycerides in obese Zucker rats after 1 week of treatment at a dose of 100 mg/kg/day; set-up: scale not given: the % may be the effect or the level left; outline: as §1
[23] = test system: Rattus norvegicus; test: Percent decrease in insulin in obese Zucker rats after 1 week of treatment at a dose of 10 mg/kg/day; set-up: scale not given: the % may be the effect or the level left; outline: as §1
[24] = test system: Rattus norvegicus; test: Amount of nonesterified fatty acids in obese Zucker rats after 2 weeks of treatment at a dose of 100 mg/kg/day; outline: as §2
[25] = test system: Rattus norvegicus; test: Amount of glucose in obese Zucker rats at pre-treatment at a dose of 30 mg/kg/day
Outline: (§4)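 Female Zucker fatty rats [Crl:(Zuc)-faBR], 10–12 weeks old (400–500 g), gavaged daily with vehicle (20% EtOH/80% PEG-200, 0.25% of body weight) or compound. After a 6-h fast, blood glucose was read by glucometer from tail-prick blood of unanesthetized rats before dosing and after 1 and 2 weeks. Values are mean ± SEM.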

[26] = test system: Rattus norvegicus; test: Amount of glucose in obese Zucker rats after 1 week of treatment at a dose of 30 mg/kg/day; outline: as §4
[27] = test system: Rattus norvegicus; test: Amount of glucose in obese Zucker rats after 2 weeks of treatment at a dose of 10 mg/kg/day; outline: as §4
[28] = test system: Rattus norvegicus; test: Percent decrease in non-HDL-cholesterol in obese Zucker rats after 1 week of treatment at a dose of 100 mg/kg/day; set-up: scale not given: the % may be the effect or the level left; outline: as §1
[29] = test system: Rattus norvegicus; test: Amount of triglycerides in obese Zucker rats after 2 weeks of treatment at a dose of 0 mg/kg/day; outline: as §2
[30] = test system: Rattus norvegicus; test: Percent decrease in insulin in obese Zucker rats after 2 weeks of treatment at a dose of 0 mg/kg/day; set-up: scale not given: the % may be the effect or the level left; outline: as §1
[31] = test system: Rattus norvegicus; test: Amount of non-HDL-cholesterol in obese Zucker rats after 2 weeks of treatment at a dose of 10 mg/kg/day; outline: as §3
[32] = test system: Rattus norvegicus; test: Percent decrease in HDL-cholesterol in obese Zucker rats after 2 weeks of treatment at a dose of 3 mg/kg/day; set-up: scale not given: the % may be the effect or the level left; outline: as §1
[33] = test system: Rattus norvegicus; test: Percent increase in nonesterified fatty acids in obese Zucker rats after 2 weeks of treatment at a dose of 100 mg/kg/day; outline: as §1

## CC(C)(CCCCCC(=O)CCCCCC(C)(C)C(=O)O)C(=O)O
[1]
  Activity: 60%
[2]
  Activity: -49%
[3]
  Activity: 8%
[4]
  Activity: -46%
[5]
  Activity: -21%
[6]
  Activity: 55%
[7]
  Activity: -23%
[8]
  Activity: 58%
[9]
  Activity: -15%
[10]
  Activity: -21%
[11]
  Activity: 18%
[12]
  Activity: -48%
[13]
  Activity: 25%
[14]
  Activity: -88%

## CC(C)(CCCCC(=O)CCCCC(C)(C)C(=O)O)C(=O)O
[15]
  Change: 78%
[16]
  Activity: 24 mg/dL
[17]
  Activity: 0.92 mg/dL
[18]
  Activity: 79%
[19]
  Activity: 1.1 mg/dL
[20]
  Activity: 39 mg/dL
[21]
  Activity: 964 mg/dL
[22]
  Activity: -60%
[23]
  Activity: -27%
[24]
  Activity: 0.66 mg/dL
[25]
  Activity: 103 mg/dL
[26]
  Activity: 115 mg/dL
[27]
  Activity: 113 mg/dL
[28]
  Activity: -42%
[12]
  Activity: -23%
[29]
  Activity: 1140 mg/dL
[30]
  Activity: -31%
[14]
  Activity: -29%
[31]
  Activity: 27 mg/dL

## CC(C)(CO)CCCCC(=O)CCCCC(C)(C)CO
[1]
  Activity: 15%
[16]
  Activity: 22 mg/dL
[26]
  Activity: 112 mg/dL
[8]
  Activity: 13%
[27]
  Activity: 110 mg/dL
[11]
  Activity: 19%
[32]
  Activity: -19%
[33]
  Activity: -33%
[13]
  Activity: 18%
[31]
  Activity: 25 mg/dL
